From ChEMBL document CHEMBL2401663, “(Biphenyl-4-yl)methylammonium chlorides: potent anticonvulsants that modulate Na+ currents” (J Med Chem, 2013)
Calls of active or inactive are those of the source. The calls are words filed in the database; no cut-off is given here.

Key:
[1] = Toxicity in po dosed albino Sprague-Dawley rat assessed as behavioral toxicity after 0.25 to 4 hrs; assay type: organism-based; conditions: in vivo
In short: (§1)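 Male albino Sprague-Dawley rats dosed ip or orally, scored for behavioral toxicity (neurological impairment). TD50 is in mg/kg, taken at the time of peak effect.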

[2] = tested on: Rattus norvegicus; assay: Anticonvulsant activity against po dosed albino Sprague-Dawley rat after 0.25 to 4 hrs by maximal electroshock seizure test; assay type: functional
In short: (§2)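 Male albino Sprague-Dawley rats dosed ip or orally under the NIH Anticonvulsant Screening Program, tested by maximal electroshock seizure.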

[3] = Toxicity in ip dosed albino Sprague-Dawley rat assessed as behavioral toxicity after 0.25 to 4 hrs; assay type: organism-based; conditions: in vivo; in short: as §1
[4] = tested on: Rattus norvegicus; assay: Anticonvulsant activity against ip dosed albino Sprague-Dawley rat after […] by maximal electroshock seizure test; assay type: functional
[5] = Toxicity in ip dosed albino CF1 mouse after 0.25 to 4 hrs by rotorod test; assay type: organism-based; conditions: in vivo
[6] = tested on: Mus musculus; assay: Anticonvulsant activity against ip dosed albino CF1 mouse after 2 hrs by subcutaneous pentylenetetrazol test; assay type: functional; conditions: albino CF1, 2 h
[7] = tested on: Mus musculus; assay: Anticonvulsant activity against ip dosed albino CF1 mouse after 1 hr by 6 Hz psychomotor seizure test; assay type: functional
[8] = tested on: Mus musculus; assay: Anticonvulsant activity against ip dosed albino CF1 mouse after 0.25 to 4 hrs by maximal electroshock seizure test; assay type: functional
[9] = tested on: Rattus norvegicus; assay: Anticonvulsant activity against ip dosed albino Sprague-Dawley rat after 0.25 to 4 hrs by maximal electroshock seizure test; assay type: functional; in short: as §2
[10] = tested on: Mus musculus; assay: Anticonvulsant activity against ip dosed albino CF1 mouse after 0.25 to 4 hrs by subcutaneous pentylenetetrazol test; assay type: functional
[11] = tested on: Mus musculus; assay: Anticonvulsant activity against ip dosed albino CF1 mouse after 2 hrs by 6 Hz psychomotor seizure test; assay type: functional
[12] = tested on: Mus musculus; assay: Anticonvulsant activity against ip dosed albino CF1 mouse after 0.5 to 2 hrs by maximal electroshock seizure test; assay type: functional
[13] = tested on: Mus musculus; assay: Anticonvulsant activity against ip dosed albino CF1 mouse after […] by maximal electroshock seizure test; assay type: functional
[14] = tested on: Mus musculus; assay: Anticonvulsant activity against ip dosed albino CF1 mouse after 1 to 4 hrs by 6 Hz psychomotor seizure test; assay type: functional
[15] = tested on: Mus musculus; assay: Anticonvulsant activity against ip dosed albino CF1 mouse after 4 hrs by maximal electroshock seizure test; assay type: functional
[16] = tested on: Rattus norvegicus; assay: Anticonvulsant activity against po dosed albino Sprague-Dawley rat after 5 hrs by maximal electroshock seizure test; assay type: functional
In short: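 Male albino Sprague-Dawley rats given compound orally under the NIH Anticonvulsant Screening Program, then challenged by maximal electroshock.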

[17] = tested on: Mus musculus; assay: Anticonvulsant activity against ip dosed albino CF1 mouse after 1 hr by maximal electroshock seizure test; assay type: functional
[18] = tested on: Mus musculus; assay: Anticonvulsant activity against ip dosed albino CF1 mouse after 0.5 to 4 hrs by subcutaneous pentylenetetrazol test; assay type: functional
[19] = tested on: Mus musculus; assay: Anticonvulsant activity against ip dosed albino CF1 mouse after 0.5 to 1 hr by 6 Hz psychomotor seizure test; assay type: functional
[20] = tested on: Mus musculus; assay: Anticonvulsant activity against ip dosed albino CF1 mouse after 0.25 to 0.5 hrs by maximal electroshock seizure test; assay type: functional
[21] = tested on: CAD; assay: Inhibition of Na+ channel in mouse CAD cells assessed as frequency-dependent inactivation at 10 uM by whole cell voltage clamp technique relative to control; assay type: cell-based
In short: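 Frequency (use)-dependent inhibition of Na+ currents in CAD cells by whole-cell voltage clamp at room temperature. Current trend and amplitude at 10 μM compared with control.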

[22] = tested on: CAD; assay: Inhibition of Na+ channel in mouse CAD cells assessed as fast inactivation by whole cell voltage clamp technique; assay type: cell-based
In short: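 Steady-state fast inactivation in CAD cells by whole-cell voltage clamp at room temperature. Cells held at −80 mV, given 500-ms prepulses from −120 to −10 mV in 10-mV steps, then a 20-ms step to 0 mV. Curves fitted with a single Boltzmann; V1/2 shift compared with 0.1% DMSO by ANOVA and Dunnett's test. Mean ± SEM.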

[23] = Inhibition of Na+ channel in mouse CAD cells assessed as slow inactivation by whole cell voltage clamp technique; assay type: cell-based
In short: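 CAD cells (Ham's F12/EMEM, 8% FBS, 37 °C, 5% CO2) by whole-cell voltage clamp at room temperature. Na+ channel slow inactivation measured at −50 mV; IC50 is the concentration at which half of the channels reach a slow-inactivated state.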

| SMILES | TD50 [1] | ED50 [2] | TD50 [3] | TD50 [5] | ED50 [9] | other results |
| --- | --- | --- | --- | --- | --- | --- |
| Cl.NCc1ccc(-c2cccc(F)c2)cc1 | > 30 mg/kg | > 30 mg/kg | > 65 mg/kg | > 100 mg/kg | – | ED50 [4]: 65 mg/kg; ED50 [6]: 50 mg/kg; ED50 [7]: 50 mg/kg; ED50 [8]: > 50 mg/kg |
| Cl.NCc1ccc(-c2ccc(OC(F)(F)F)cc2)cc1 | > 30 mg/kg | > 30 mg/kg | > 30 mg/kg | > 50 mg/kg | > 30 mg/kg | ED50 [10]: > 50 mg/kg; ED50 [11]: < 100 mg/kg; ED50 [12]: 50 mg/kg |
| CCCC(CCC)C(=O)O [VALPROIC ACID] | – | – | – | – | – | ED50 [13]: 270 mg/kg |
| Cl.NCc1ccc(-c2ccc(F)cc2)cc1 | > 30 mg/kg | > 30 mg/kg | > 30 mg/kg | > 50 mg/kg | > 30 mg/kg | ED50 [10]: > 50 mg/kg; ED50 [14]: < 100 mg/kg; ED50 [15]: 50 mg/kg |
| CCC1(c2ccccc2)C(=O)NC(=O)NC1=O [PHENOBARBITAL] | – | – | – | – | – | ED50 [16]: 9.1 mg/kg; ED50 [17]: 22 mg/kg |
| Cl.NCc1ccc(-c2ccccc2)cc1 | > 30 mg/kg | > 30 mg/kg | > 30 mg/kg | > 100 mg/kg | > 30 mg/kg | ED50 [18]: > 300 mg/kg; ED50 [19]: 100 mg/kg; ED50 [20]: 30 mg/kg |
| NCc1ccc(OCc2cccc(F)c2)cc1 | – | – | – | – | – | inhibition [21]: Active; inhibition [22]: Active; IC50 [23]: 2100 nM |
